Measurements published in ChEMBL document CHEMBL4371011, “Pyrrolone Derivatives as Intracellular Allosteric Modulators for Chemokine Receptors: Selective and Dual-Targeting Inhibitors of CC Chemokine Receptors 1 and 2” (J Med Chem, 2018).
Several values for one entry are separate records, joined by “and”; a condition that tells them apart may be missing. Identical values can stand only once. Activity calls are given as the source filed them. No cut-off for these calls is given here.

Key:
[1] = target: T1, C-C chemokine receptor type 2 (Homo sapiens, UniProt P41597); assay: Displacement of [3H]-CCR2-RA-[R] from human TEV protease site linked CCR2b expressed in human U20S cell membranes co-expressing Gal4-VP16 transcription factor after 120 mins by scintillation spectrometry
Target sequence in this assay (P41597 whole entry, the tested form may be a part): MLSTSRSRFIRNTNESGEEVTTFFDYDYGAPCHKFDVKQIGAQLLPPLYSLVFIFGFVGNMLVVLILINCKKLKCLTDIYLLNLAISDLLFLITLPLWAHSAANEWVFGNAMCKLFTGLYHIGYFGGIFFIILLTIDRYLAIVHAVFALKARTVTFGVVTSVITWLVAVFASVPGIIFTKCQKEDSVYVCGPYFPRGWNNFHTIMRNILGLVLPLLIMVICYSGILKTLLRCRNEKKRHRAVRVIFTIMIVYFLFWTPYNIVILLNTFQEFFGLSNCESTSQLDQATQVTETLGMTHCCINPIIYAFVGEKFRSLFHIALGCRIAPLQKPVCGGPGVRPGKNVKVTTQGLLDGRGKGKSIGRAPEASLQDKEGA

[2] = target: T2, C-C chemokine receptor type 1 (Homo sapiens, UniProt P32246); assay: biochemical
T2 sequence (P32246 whole entry): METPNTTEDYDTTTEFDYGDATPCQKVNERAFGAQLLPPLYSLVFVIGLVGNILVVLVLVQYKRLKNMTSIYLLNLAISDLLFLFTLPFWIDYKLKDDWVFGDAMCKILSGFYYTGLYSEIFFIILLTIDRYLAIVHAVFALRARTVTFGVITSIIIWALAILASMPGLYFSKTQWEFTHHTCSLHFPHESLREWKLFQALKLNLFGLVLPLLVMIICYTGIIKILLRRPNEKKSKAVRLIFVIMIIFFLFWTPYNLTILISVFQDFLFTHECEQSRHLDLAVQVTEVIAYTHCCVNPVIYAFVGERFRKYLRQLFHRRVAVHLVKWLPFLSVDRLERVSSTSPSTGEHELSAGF

[3] = target: T2, C-C chemokine receptor type 1; assay: (§1) Antagonist activity at human TEV protease site linked CCR1 expressed in human U20S cell membranes co-expressing Gal4-VP16 transcription factor assessed as reduction in CCL3-induced G-protein activation preincubated for 30 mins in presence of CCL3 followed by incubation of 90 mins by [35S]GTPgammaS binding assay; format: functional
Summary of the method: (§2)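 Stably transfected U2OS membranes (10 μg; human CCR1 or CCR2b) in 50 mM Tris-HCl pH 7.4 with 5 mM MgCl2, 100 mM NaCl, 1 mM EDTA, 0.05% BSA, 10 μM GDP and 10 μg saponin. Preincubated with graded compound plus 8 nM CCL3 (CCR1) or 20 nM CCL2 (CCR2), then 0.3 nM [35S]GTPγS for 90 min at 25 °C.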

[4] = target: T1, C-C chemokine receptor type 2; assay: as §1, with “CCR2b” for “CCR1”, “CCL2-induced” for “CCL3-induced”, “CCL2” for “CCL3”; format: functional; summary of the method: as §2
Target sequence in this assay (P41597 whole entry, the tested form may be a part): as the sequence (P41597 whole entry, the tested form may be a part) above

Homo sapiens = species: Homo sapiens; assay: Selectivity ratio of IC50 for human TEV protease site linked CCR1 expressed in human U20S cell membranes co-expressing Gal4-VP16 transcription factor to IC50 for human TEV protease site linked CCR2b expressed in human U20S cell membranes co-expressing Gal4-VP16 transcription factor; format: cell-based
[5] = target: T3, C-C chemokine receptor type 1 (Homo sapiens) (UniProt P32246); assay: Inverse agonist activity at human TEV protease site linked CCR1 expressed in human U20S cell membranes co-expressing Gal4-VP16 transcription factor assessed as decrease in basal activity at 100 uM after 90 mins in presence of 1 uM GDP by [35S]GTPgammaS binding assay relative to control; format: functional
T3 sequence (whole entry): T2 sequence (P32246 whole entry)
Summary of the method: (§3)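 Basal [35S]GTPγS binding on human CCR1 U2OS membranes (10 μg) with saponin, in Tris/MgCl2/NaCl/EDTA/0.05% BSA, pH 7.4, without chemokine. Compound was tested at 100 μM with GDP at 1, 10 or 20 μM. Preincubation was 30 min at 25 °C, then 90 min after adding 0.3 nM [35S]GTPγS. Filtration and scintillation read-out; decrease versus basal.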

[6] = target: T3, C-C chemokine receptor type 1 (Homo sapiens); assay: Inverse agonist activity at human TEV protease site linked CCR1 expressed in human U20S cell membranes co-expressing Gal4-VP16 transcription factor assessed as decrease in basal activity at 100 uM after 90 mins in presence of 10 uM GDP by [35S]GTPgammaS binding assay relative to control; format: functional; summary of the method: as §3
[7] = target: T3, C-C chemokine receptor type 1 (Homo sapiens); assay: Inverse agonist activity at human TEV protease site linked CCR1 expressed in human U20S cell membranes co-expressing Gal4-VP16 transcription factor assessed as decrease in basal activity at 100 uM after 90 mins in presence of 20 uM GDP by [35S]GTPgammaS binding assay relative to control; format: functional; summary of the method: as §3
[8] = target: T3, C-C chemokine receptor type 1 (Homo sapiens); assay: Inverse agonist activity at human TEV protease site linked CCR1 expressed in human U20S cell membranes co-expressing Gal4-VP16 transcription factor assessed as decrease in basal activity after 90 mins in presence of 1 uM GDP by [35S]GTPgammaS binding assay relative to control; format: functional; summary of the method: as §3
[9] = target: T3, C-C chemokine receptor type 1 (Homo sapiens); assay: Displacement of [3H]-CCR2-RA-[R] from human TEV protease site linked CCR1 expressed in human U20S cell membranes co-expressing Gal4-VP16 transcription factor at 1 uM after 120 mins by scintillation spectrometry relative to control
[10] = target: T1, C-C chemokine receptor type 2; assay: Displacement of [3H]-CCR2-RA-[R] from human TEV protease site linked CCR2b expressed in human U20S cell membranes co-expressing Gal4-VP16 transcription factor at 1 uM after 120 mins by scintillation spectrometry relative to control
Target sequence in this assay (P41597 whole entry, looked up, the tested form may be a part): as the sequence (P41597 whole entry, the tested form may be a part) above

[11] = target: T1, C-C chemokine receptor type 2; assay: Inverse agonist activity at human TEV protease site linked CCR2b expressed in human U20S cell membranes co-expressing Gal4-VP16 transcription factor assessed as decrease in basal activity at 100 uM after 90 mins in presence of GDP by [35S]GTPgammaS binding assay relative to control; format: functional
Summary of the method: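 Basal G-protein activation on human CCR2b U2OS membranes (10 μg) plus 10 μg saponin and 10 μM GDP, pH 7.4 Tris buffer with NaCl, EDTA and BSA, no CCL2. Compound preincubated 30 min at 25 °C, then 90 min with 0.3 nM [35S]GTPγS. Bound label measured after filtration; change from basal.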
Target sequence in this assay (P41597 whole entry, looked up, the tested form may be a part): as the sequence (P41597 whole entry, the tested form may be a part) above

| SMILES | Ki ([1]; read-out: Ki) [nM] | Ki [2] | inhibition [10] [%] | further results |
| --- | --- | --- | --- | --- |
| Cc1ccc(N2C(=O)C(O)=C(C(=O)C3CC3)C2C2CCCCC2)cc1 (stereo not drawn) | 160 | 18.2 nM and 19 nM | – | – |
| CC(=O)C1=C(O)C(=O)N(c2ccc(Br)cc2F)C1c1cccc(Br)c1 (stereo not drawn) | 216 | 65 nM | – | – |
| CC(=O)C1=C(O)C(=O)N(c2ccc(C)c(C)c2)C1C1CCCCC1 (stereo not drawn) | 18 | 43 nM | – | – |
| CC(=O)C1=C(O)C(=O)N(c2ccc(Br)cc2)C1C1CCCCC1 (stereo not drawn) | 17 | 24 nM | – | – |
| CC(=O)C1=C(O)C(=O)N(c2ccc(C)cc2)C1c1ccc(Cl)cc1 (stereo not drawn) | 207 | 67 nM | – | – |
| CC(=O)C1=C(O)C(=O)N(c2ccc(Cl)c(C)c2)C1C1CCCCC1 (stereo not drawn) | 9 | 31 nM | – | Ki ([1]; read-out: pKi (converted)): 8.13 nM; IC50 ([3]; read-out: IC50): 1940 nM; IC50 ([3]; read-out: pIC50 (converted)): 1860 nM; IC50 ([4]; read-out: IC50): 40 nM; IC50 ([4]; read-out: pIC50 (converted)): 33.9 nM; Ratio IC50 (Homo sapiens): 48; inhibition [5]: 22%; inhibition [6]: 26%; inhibition [7]: 25%; Activity [8]: Active |
| COc1ccc(N2C(=O)C(O)=C(C(C)=O)C2C2CCCCC2)cc1 (stereo not drawn) | 217 | 260 nM | – | Ki ([1]; read-out: pKi (converted)): 214 nM |
| CC(=O)C1=C(O)C(=O)N(c2cccc(F)c2)C1C1CCCCC1 (stereo not drawn) | – | – | 47 | inhibition [9]: 44% |
| Cc1ccc(N2C(=O)C(O)=C(C(=O)C(C)(C)C)C2C2CCCCC2)cc1 (stereo not drawn) | 158 | 22 nM | – | Ki ([1]; read-out: pKi (converted)): 155 nM |
| Cc1ccc(N2C(=O)C(O)=C(C(=O)C(C)C)C2C2CCCCC2)cc1 (stereo not drawn) | 316 | 40.7 nM and 42 nM | – | – |
| CC(=O)C1=C(O)C(=O)N(c2ccc(Cl)cc2)C1C1CCCCC1 (stereo not drawn) | 19 | 38.9 nM and 40 nM | – | – |
| CC(=O)C1=C(O)C(=O)N(c2ccc(C)cc2)C1c1cccc(Cl)c1 (stereo not drawn) | – | 198 nM | 19 | – |
| CC(=O)C1=C(O)C(=O)N(c2ccc(Br)cc2F)C1C1CCCCC1 (stereo not drawn) | 6 | – | – | IC50 ([3]; read-out: IC50): 590 nM; IC50 ([3]; read-out: pIC50 (converted)): 550 nM; IC50 ([4]; read-out: IC50): 30 nM; Ratio IC50 (Homo sapiens): 19; Activity [8]: Active |
| CCCC(=O)C1=C(O)C(=O)N(c2ccc(C)cc2)C1C1CCCCC1 (stereo not drawn) | 144 | 29 nM | – | Ki ([1]; read-out: pKi (converted)): 138 nM |
| O=C(C1=C(O)C(=O)N(c2ccc(Br)cc2F)C1C1CCCCC1)C1CC1 (stereo not drawn) | 15 | 5 nM | – | IC50 ([3]; read-out: IC50): 950 nM; IC50 ([3]; read-out: pIC50 (converted)): 933 nM; IC50 ([4]; read-out: IC50): 330 nM; IC50 ([4]; read-out: pIC50 (converted)): 288 nM; Ratio IC50 (Homo sapiens): 3; Imax [11]: 27%; Activity [8]: Active |
| CC(=O)C1=C(O)C(=O)N(c2ccc(C)cc2)C1c1cccc(C)c1 (stereo not drawn) | – | – | 11 | inhibition [9]: 47% |
| CC(=O)C1=C(O)C(=O)N(c2ccccc2)C1C1CCCCC1 (stereo not drawn) | – | – | 45 | inhibition [9]: 42% |
| CCOC(=O)C1=C(O)C(=O)N(c2ccc(C)cc2)C1C1CCCCC1 (stereo not drawn) | – | 200 nM | 31 | – |
| CC(=O)C1=C(O)C(=O)N(c2ccc(C)cc2)C1c1cccc(Br)c1 (stereo not drawn) | – | 181 nM | 19 | – |
| CCC(=O)C1=C(O)C(=O)N(c2ccc(C)cc2)C1C1CCCCC1 (stereo not drawn) | 104 | 30 nM | – | – |

| SMILES | Ki ([1]; read-out: Ki) [nM] | Ki [2] | inhibition [10] [%] | further results |
| --- | --- | --- | --- | --- |
| O=C(C1=C(O)C(=O)N(c2ccc(Br)cc2F)C1C1CCCCC1)c1ccccc1 (stereo not drawn) | 66 | 28 nM | – | – |
| CCCCC(=O)C1=C(O)C(=O)N(c2ccc(C)cc2)C1C1CCCCC1 (stereo not drawn) | 158 | 31 nM | – | Ki ([1]; read-out: pKi (converted)): 155 nM |
| CCc1ccc(N2C(=O)C(O)=C(C(C)=O)C2C2CCCCC2)cc1 (stereo not drawn) | 66 | 168 nM | – | Ki ([1]; read-out: pKi (converted)): 64.6 nM |
| CC(=O)C1=C(O)C(=O)N(c2ccc(C)cc2F)C1C1CCCCC1 (stereo not drawn) | 37 | 27.5 nM and 29 nM | – | – |
| CC(=O)C1=C(O)C(=O)N(c2ccc(C(F)(F)F)cc2)C1C1CCCCC1 (stereo not drawn) | 92 | 138 nM and 144 nM | – | – |
| CC(=O)C1=C(O)C(=O)N(c2ccc(C)cc2)C1C1CCCCCCC1 (stereo not drawn) | 170 | 57 nM | – | Ki ([1]; read-out: pKi (converted)): 162 nM |
| CC(=O)C1=C(O)C(=O)N(c2ccc(C)cc2)C1C1CCCCC1 (stereo not drawn) | 81 | 56 nM | – | – |
| CC(=O)C1=C(O)C(=O)N(c2ccc(C)cc2)C1c1ccccc1 (stereo not drawn) | – | 162 nM | 39 | – |
| CC(=O)C1=C(O)C(=O)N(c2cccc(C)c2)C1C1CCCCC1 (stereo not drawn) | 265 | 500 nM | – | – |
| CC(=O)C1=C(O)C(=O)N(c2cccc(C(F)(F)F)c2)C1C1CCCCC1 (stereo not drawn) | 305 | – | – | Ki ([1]; read-out: pKi (converted)): 288 nM; inhibition [9]: 25% |
| CC(=O)C1=C(O)C(=O)N(c2ccc(C)c(F)c2)C1C1CCCCC1 (stereo not drawn) | 57 | 47.9 nM and 49 nM | – | – |
| CC(=O)C1=C(O)C(=O)N(c2ccc(C)cc2)C1c1ccc(Br)cc1 (stereo not drawn) | 214 | 85.1 nM and 87 nM | – | – |
| CC(=O)C1=C(O)C(=O)N(c2ccc(C)cc2)C1C1CCCCCC1 (stereo not drawn) | 96 | 56 nM | – | – |
| CC(=O)C1=C(O)C(=O)N(c2ccc(C)cc2)C1c1ccc(C)cc1 (stereo not drawn) | – | 195 nM and 198 nM | 36 | – |
| Cc1ccc(N2C(=O)C(O)=C(C(=O)OC(C)C)C2C2CCCCC2)cc1 (stereo not drawn) | – | – | 6 | inhibition [9]: 36% |
| CC(=O)C1=C(O)C(=O)N(c2cccc(Cl)c2)C1C1CCCCC1 (stereo not drawn) | 239 | 525 nM and 541 nM | – | – |
| O=C(C1=C(O)C(=O)N(c2ccc(Br)cc2F)C1c1cccc(Br)c1)C1CC1 (stereo not drawn) | – | 50 nM | 45 | IC50 ([3]; read-out: IC50): 8640 nM; IC50 ([3]; read-out: pIC50 (converted)): 8510 nM; IC50 ([4]; read-out: IC50): 8770 nM; Imax [11]: 58%; Activity [8]: Active |
| COc1cccc(C2C(C(C)=O)=C(O)C(=O)N2c2ccc(C)cc2)c1 (stereo not drawn) | – | – | 0 | inhibition [9]: 28% |
| Cc1ccc(N2C(=O)C(O)=C(C(=O)c3ccccc3)C2C2CCCCC2)cc1 (stereo not drawn) | – | 77 nM | 37 | – |
| COc1ccc(C2C(C(C)=O)=C(O)C(=O)N2c2ccc(C)cc2)cc1 (stereo not drawn) | – | 541 nM | 5 | – |
